# Assay outcomes: PubChem, several laboratories
# Myeloid diff MLP: myeloid differentiation induction. actives 1% (n = 360,000). ER-HoxA9 myeloid progenitors, lysozyme-GFP differentiation, flow cytometry. calls only at 10 µM;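 active = normalized GFP-positive differentiation at or above the plate's own cutoff, the solvent-only control mean plus 3 SD; inconclusive = no clear call, values can overlap the other calls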;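 also: cells exposed to compound for four days before flow analysis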
# GAA850 FXN act: frataxin GAA850 promoter activation | HEK293 lucGAA850 FXN promoter luciferase reporter, 24 h; percent of 10 µM SAHA response | activation, % at 6 µM | actives 0.56% (n = 360,000);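 active = activation above the average of all compounds screened plus 3 SD, cutoff fixed separately per campaign, cut at about 7.5% in these data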;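 also: 0% = DMSO wells and 100% = 10 µM SAHA wells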
# NR2E3 ag-1: agonists of human NR2E3 nuclear receptor; Q9Y5X4; CHO-S Gal4-NCOR/VP16-NR2E3 two-hybrid, luciferase; actives 0.35% (n = 360,000); inhibition of corepressor binding, % at 3.98 µM;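 active = inhibition above the mean of all tested compounds plus 3 SD, cut at about 70% in these data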;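 also: 0% = DMSO with NR2E3 transfected cells and 100% = cells lacking NR2E3 construct; higher means lower luciferase signal from less NR2E3 corepressor binding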
# Target sequence (Q9Y5X4 whole entry, looked up, the tested form may be a part): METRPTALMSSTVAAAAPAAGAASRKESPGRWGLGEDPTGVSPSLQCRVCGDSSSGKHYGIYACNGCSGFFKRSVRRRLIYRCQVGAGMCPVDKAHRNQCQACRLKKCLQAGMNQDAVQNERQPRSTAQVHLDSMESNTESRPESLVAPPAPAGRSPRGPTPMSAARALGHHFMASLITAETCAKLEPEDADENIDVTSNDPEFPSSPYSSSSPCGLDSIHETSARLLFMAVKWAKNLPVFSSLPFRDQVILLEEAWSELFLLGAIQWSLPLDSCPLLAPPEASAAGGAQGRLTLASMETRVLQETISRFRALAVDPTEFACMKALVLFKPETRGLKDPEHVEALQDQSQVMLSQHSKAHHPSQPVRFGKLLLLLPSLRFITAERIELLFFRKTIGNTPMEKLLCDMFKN
# T cell HTS: T cell immune modulators affecting CD8 T cell-vesicle binding | 2C CD8+ T cell-vesicle binding, flow cytometry; active compounds read low | actives 0.068% (n = 330,000) | AID 2052 | response (vesicle binding), % at 7 µM;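 active = response, share of CD8 T cells binding vesicles, and their 90th percentile fluorescence all below set limits, cut at about 80% in these data, passing the limit was not always enough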;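 also: values below 100% mean blocked vesicle binding to the CD8+ T cells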
#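 Test system: purified 2C TCR transgenic mouse naive CD8+ T cells. Probe or stimulus: QL9-peptide-loaded Drosophila micro-vesicles bearing Ld, ICAM-1 and B7-1. Incubation: binding step 1.5 h, 37 °C, antibody labelling 20 min, ice. Measured by: flow cytometry of vesicle-bound cells.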
# NR2E3 ag-2: agonists of human nuclear receptor NR2E3; Q9Y5X4; GST-NR2E3/biotin-RetCOR TR-FRET, 1536-well; actives 0.12% (n = 320,000); inhibition of corepressor binding, % at 4.78 µM;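 active = percent inhibition above the cutoff of mean plus 3 SD of all tested compounds, set per screening campaign, cut at about 20% in these data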;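 also: 0% = DMSO wells and 100% = biotin wells as full block of FRET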
#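 Material: NR2E3–RetCOR corepressor complex | Quantity: 1.35 nM GST-tagged NR2E3 final | Schedule: 5 h at 4 °C | Replication: Singlicate compound wells | Reagent: RetCOR corepressor, biotinylated, 7 nM | Controls: Biotin wells as high control, 0.6% DMSO wells as low control | Signal: TR-FRET, Eu(K)-anti-GST donor, streptavidin-D2 acceptor, ex 340, em 617/671 nm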
# Myeloid diff: promotes myeloid progenitor differentiation; shares compounds with Myeloid diff MLP; actives 2% (n = 2,300); ER-HoxA9 myeloid progenitors, GFP/Mac1 double-positive flow; calls only;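 active = share of green or green-and-red cells above 9 and 9% in run 1 or 4 and 3% in run 2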
# GFP autofluor: flagged as fluorescent in myeloid differentiation counter-screen; ER-HoxA9 myeloid progenitors, no estrogen, GFP autofluorescence flow cytometry; vehicle wells 0%, positive control 100%; actives 7.4% (n = 2,300); fluorescence response, % (concentration not given with the values); AID 651707; shares compounds with Myeloid diff MLP;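 active = over 5% cells positive for green fluorescent reporter, or over 2% positive for both it and APC stain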;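 also: range taken on the double positive population between DMSO and positive control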
# Starred values were filed as active, the others as inactive; i = inactive; ? = inconclusive; / = no result shown; + = active, no number. Compounds with a hit are over-represented: about 2% of the library has one in this group of screens.
SMILES,Myeloid diff MLP,GAA850 FXN act,NR2E3 ag-1,T cell HTS,NR2E3 ag-2,Myeloid diff,GFP autofluor
CCOc1ccc(N2C(=O)NC(=O)/C(=C\c3ccc(N4CCCCC4)o3)C2=O)cc1,i,-1,-34,300,-6,/,/
CCCCn1c(O)c(/C=N/N2CCOCC2)c(=O)[nH]c1=S,i,2,-6,604,1,/,/
O=C(OC1CC2CCC(N2)C1C(=O)O)c1ccccc1 (stereo unspecified),/,0,-23,277,/,/,/
CCOC(=O)c1cnc(SCc2ccc(Cl)c(Cl)c2)nc1N1CC1,/,0,-17,/,/,/,/
Cn1c(=O)n(CC(=O)N2CCC3(CC2)OCCO3)c(=O)c2ccccc21,+,1,4,378,2,i,0
CC(=O)OC1CCC2(C)C3CCC4(C)C(OC(C)=O)CCC4C3C(C)C2(O)C1 (stereo unspecified),i,2,-33,/,/,/,/
CC(C)COC(=O)N1Cc2ccccc2-n2nncc2C1,i,1,-14,/,/,/,/
COc1ccc2c(c1OC)CN1CCc3cc4c(cc3C1C2)OCO4 (stereo unspecified),i,0,-15,198,0,i,0
Cc1cc(N2CCCC2)ccc1C=C(C#N)C#N,+,0,-1,102,-2,i,4
CCOc1cc2c(cc1OCC)-n1cccc1C(c1ccc(C(C)C)cc1)NC2 (stereo unspecified),i,-1,-1,i,1,/,/
CC1CC2CC(=O)CCC2(C)C2CCC3(C)C(O)CCC3C12 (stereo unspecified),i,4,-34,/,/,/,/
COC(=O)C1=C(c2ccc(-c3ccccc3)c(F)c2)C[C@@H]2CC[C@H]1N2C(=O)N1CCCCC1,i,-7,37,252,2,/,/
C=CCN1C(=O)C2(C(C(=O)OCC)=C(N)Oc3ccccc32)c2c1c1ccccc1oc2=O (stereo unspecified),i,-2,16,558,0,i,0
O=S1(=O)NCC2(CC2)CN1Cc1ccccc1,i,/,-17,/,/,/,/
C/C=C1/C[C@@H](C)[C@](O)(CO)C(=O)OCC2=CCN3CC[C@@H](OC1=O)[C@@H]23,i,-1,-28,932,0,/,/
COC(=O)C1=C(c2cccc(C#N)c2)C[C@@H]2CC[C@H]1N2C(=O)NC1CCCCC1,+,2,-6,301,1,i,0
O=C1NC(=S)N(c2ccc(Cl)cc2)C(=O)/C1=C/N1CCN(C(=O)c2ccco2)CC1,i,-2,9,369,0,i,0
C=C1C[C@]2(O)[C@@]3(C)CCC(=O)C(C)(C)C3=C(O)C(=O)[C@@]2(C)[C@@H]2C(=O)O[C@@](C)(C(=O)OC)C(=O)[C@@]12C,+,6,-145,317,0,i,0
COc1ccccc1NP1(=O)OCC(C)([N+](=O)[O-])CO1 (stereo unspecified),i,2,12,/,/,/,/
CCN(CC)S(=O)(=O)c1ccc(C)c(NCC(=O)Nc2ccc(C#N)c(Cl)c2)c1,+,-2,10,609,3,i,0
COc1ccc(Oc2cc(NC(=O)c3nn(C)cc3[N+](=O)[O-])cc([N+](=O)[O-])c2)cc1,i,3,23,126,1,i,0
